Activity calls are given as the source filed them. The calls are words filed in the database; no cut-off is given here. Peptide text beside a SMILES is read from it.
Tests used:
Splicing factor 45 = molecular target: T1, Splicing factor 45 (Homo sapiens, UniProt Q96I25); assay: Binding affinity to His-Z-tagged SPF45 (unknown origin) UHM domain expressed in Escherichia coli BL21 (DE3) cells by ITC analysis
T1 sequence (Q96I25 whole entry): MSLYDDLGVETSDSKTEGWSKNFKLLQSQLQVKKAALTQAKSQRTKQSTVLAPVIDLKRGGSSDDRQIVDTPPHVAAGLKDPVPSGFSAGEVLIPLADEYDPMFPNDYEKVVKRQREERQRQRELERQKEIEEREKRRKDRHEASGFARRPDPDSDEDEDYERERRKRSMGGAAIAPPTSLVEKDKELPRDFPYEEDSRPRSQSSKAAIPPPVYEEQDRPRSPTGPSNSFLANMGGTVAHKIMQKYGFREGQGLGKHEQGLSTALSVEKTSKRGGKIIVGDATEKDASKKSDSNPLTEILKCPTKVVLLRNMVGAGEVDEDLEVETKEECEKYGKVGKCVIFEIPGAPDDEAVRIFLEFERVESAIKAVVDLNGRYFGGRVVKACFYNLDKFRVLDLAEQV
Procedure, shortened: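 SPF45 UHM domain expressed in BL21 (DE3) as His-Ztag fusion (0.5 mM IPTG, overnight at 20 °C), then Ni-NTA, TEV cleavage of tag, ion exchange and size exclusion. ITC: 5–20 μM protein in cell titrated with 10-fold concentrated peptide, 1.5 μL injections. One-site binding fit; errors are SD of fitting errors by error propagation.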

Homo sapiens = species on record: Homo sapiens; assay: Selectivity index, ratio of Kd for U2AF65 UHM domain to Kd for His-Z-tagged SPF45 (unknown origin) UHM domain
[1] = molecular target: T2, Splicing factor 45 (Homo sapiens) (UniProt Q96I25); assay: Inhibition of SPF45-mediated splicing in human HeLa nuclear extracts assessed as reduction in splicing products formation at 500 uM incubated for 20 mins before addition of IgM pre-mRNA as the splicing substrate by agarose gel electrophoresis
T2 sequence (whole entry): T1 sequence (Q96I25 whole entry)
Procedure, shortened: (§1)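 Peptide added to 25–500 μM final and held 20 min on ice before pre-mRNA. Spliced product normalized to the no-peptide control; SD from two independent experiments. Complex formation read by agarose gel electrophoresis.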

[2] = molecular target: T2, Splicing factor 45 (Homo sapiens); assay: Inhibition of SPF45-mediated splicing in human HeLa nuclear extracts assessed as reduction in complex A formation during spliceosome-assembly at 25 to 500 uM incubated for 20 mins before addition of IgM pre-mRNA as the splicing substrate by agarose gel electrophoresis; assay type: tissue-based; conditions: dose 25-500 µM; procedure, shortened: as §1
[3] = molecular target: T2, Splicing factor 45 (Homo sapiens); assay: Inhibition of SPF45-mediated splicing in human HeLa nuclear extracts assessed as splicing products formation at 25 to 500 uM incubated for 20 mins before addition of IgM pre-mRNA as the splicing substrate by agarose gel electrophoresis; set-up: scale not given: the % may be the effect or the level left; conditions: dose 25-500 µM; procedure, shortened: as §1

Kd (Splicing factor 45) | Structure (SMILES) | also measured
750 nM | N=C(N)NCCC[C@@H]1NC(=O)[C@H](CO)NC(=O)[C@H](N)CCCCNC(=O)CC[C@H](C(=O)NC(CCCCN=C(N)N)C(=O)O)NC(=O)[C@H](CC(=O)O)NC(=O)[C@H](Cc2c[nH]c3ccccc23)NC1=O (some centres undefined) | 
1260 nM | CN1CCCC[C@@H](N)C(=O)N[C@@H](CO)C(=O)N[C@@H](CCCNC(=N)N)C(=O)N[C@@H](Cc2c[nH]c3ccccc23)C(=O)N[C@@H](CC(=O)O)C(=O)N[C@@H](C(=O)N[C@@H](CCCCN)C(=O)O)CCC1=O | 
1850 nM | N=C(N)NCCC[C@@H]1NC(=O)[C@H](CO)NC(=O)[C@H](N)CCCCNC(=O)CC[C@H](C(=O)N[C@@H](Cc2ccc(O)cc2)C(=O)O)NC(=O)[C@H](CC(=O)O)NC(=O)[C@H](Cc2c[nH]c3ccccc23)NC1=O | 
1400 nM | N=C(N)NCCC[C@@H]1NC(=O)[C@H](CO)NC(=O)[C@H](N)CCCCNC(=O)CC[C@H](C(=O)O)NC(=O)[C@H](CC(=O)O)NC(=O)[C@H](Cc2c[nH]c3ccccc23)NC1=O | 
960 nM | N=C(N)NCCC[C@@H]1NC(=O)[C@H](CO)NC(=O)[C@H](N)CCCCNC(=O)CC[C@H](C(=O)N[C@@H](Cc2cnc[nH]2)C(=O)O)NC(=O)[C@H](CC(=O)O)NC(=O)[C@H](Cc2c[nH]c3ccccc23)NC1=O | 
15700 nM | N=C(N)NCCC[C@H](NC(=O)[C@H](CO)NC(=O)[C@@H](N)CCCCN)C(=O)N[C@@H](Cc1c[nH]c2ccccc12)C(=O)N[C@@H](CC(=O)O)C(=O)N[C@@H](CCC(=O)O)C(=O)O (H-KSRWDE-OH) | Ratio (Homo sapiens): 9
800 nM | N=C(N)NCCC[C@@H]1NC(=O)[C@H](CO)NC(=O)[C@H](N)CCCCNC(=O)CC[C@H](C(=O)N[C@@H](Cc2c[nH]c3ccccc23)C(=O)O)NC(=O)[C@H](CC(=O)O)NC(=O)[C@H](Cc2c[nH]c3ccccc23)NC1=O | 
510 nM | N=C(N)NCCC[C@H](NC(=O)[C@H]1CCC(=O)NCCCC[C@@H](N)C(=O)N[C@@H](CO)C(=O)N[C@@H](CCCNC(=N)N)C(=O)N[C@@H](Cc2c[nH]c3ccccc23)C(=O)N[C@@H](CC(=O)O)C(=O)N1)C(=O)O | 
180 nM | N=C(N)NCCC[C@@H]1NC(=O)[C@H](CO)NC(=O)[C@H](N)CCCCNC(=O)CC[C@H](C(=O)N[C@@H](CCCCN)C(=O)O)NC(=O)[C@H](CC(=O)O)NC(=O)[C@H](Cc2c[nH]c3ccccc23)NC1=O | inhibition [1]: Active; inhibition [2]: Active; Activity [3]: 29%; Ratio (Homo sapiens): 270
